Data taken from ChEMBL document CHEMBL1152551, “Synthesis and pharmacological evaluation of novel 1- and 8-substituted-3-furfuryl xanthines as adenosine receptor antagonists” (Bioorg Med Chem, 2009).

Columns and labels:
[1] = biological target: T1, Adenosine receptor A2b (Homo sapiens) (UniProt P29275); test: Displacement of [3H]DPCPX from human adenosine A2B receptor expressed in HEK293 cells at 1 uM; assay type: cell-based
T1 sequence (whole entry): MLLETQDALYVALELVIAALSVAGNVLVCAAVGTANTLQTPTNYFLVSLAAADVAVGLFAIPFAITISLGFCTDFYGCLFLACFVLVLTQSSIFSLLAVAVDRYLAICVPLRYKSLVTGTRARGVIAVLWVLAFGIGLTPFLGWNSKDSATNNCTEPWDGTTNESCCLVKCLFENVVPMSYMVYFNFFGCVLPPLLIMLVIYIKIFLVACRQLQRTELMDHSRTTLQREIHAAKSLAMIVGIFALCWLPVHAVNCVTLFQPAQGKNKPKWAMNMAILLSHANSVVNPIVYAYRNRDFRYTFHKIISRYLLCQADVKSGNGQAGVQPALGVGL
Method in brief: (§1)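 Single concentration of 1 µM tested for displacement of specific radioligand binding, given as percentage displacement. Rat A1 in rat cortex membranes with [3H]DPCPX; human A2B in HEK-293 cells with [3H]DPCPX; human A2A in HeLa cells with [3H]ZM241385; human A3 in HeLa cells with [3H]NECA.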

Adenosine receptor A2a = Adenosine receptor A2a (Homo sapiens, UniProt P29274); test: Displacement of [3H]ZM241385 from human adenosine A2A receptor expressed in HeLa cells at 1 uM by microplate beta scintillation counting; assay type: cell-based; method in brief: as §1
Adenosine receptor A2a, sequence (P29274 whole entry): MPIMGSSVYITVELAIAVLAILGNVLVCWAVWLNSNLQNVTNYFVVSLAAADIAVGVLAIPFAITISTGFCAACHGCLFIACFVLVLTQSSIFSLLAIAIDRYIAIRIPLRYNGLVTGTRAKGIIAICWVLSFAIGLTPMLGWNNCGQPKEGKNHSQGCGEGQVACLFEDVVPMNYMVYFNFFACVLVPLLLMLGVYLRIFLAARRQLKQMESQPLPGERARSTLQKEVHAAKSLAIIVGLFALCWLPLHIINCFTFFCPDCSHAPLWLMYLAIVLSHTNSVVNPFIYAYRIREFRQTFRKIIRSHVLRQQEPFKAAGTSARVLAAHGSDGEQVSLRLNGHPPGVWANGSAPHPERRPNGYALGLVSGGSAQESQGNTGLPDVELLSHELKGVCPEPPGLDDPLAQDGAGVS

[2] = biological target: T2, Adenosine receptor A3 (Homo sapiens) (UniProt P0DMS8); test: Displacement of [3H]NECA from human recombinant adenosine A3 receptor expressed in HeLa cells at 1 uM; assay type: cell-based; method in brief: as §1
T2 sequence (whole entry): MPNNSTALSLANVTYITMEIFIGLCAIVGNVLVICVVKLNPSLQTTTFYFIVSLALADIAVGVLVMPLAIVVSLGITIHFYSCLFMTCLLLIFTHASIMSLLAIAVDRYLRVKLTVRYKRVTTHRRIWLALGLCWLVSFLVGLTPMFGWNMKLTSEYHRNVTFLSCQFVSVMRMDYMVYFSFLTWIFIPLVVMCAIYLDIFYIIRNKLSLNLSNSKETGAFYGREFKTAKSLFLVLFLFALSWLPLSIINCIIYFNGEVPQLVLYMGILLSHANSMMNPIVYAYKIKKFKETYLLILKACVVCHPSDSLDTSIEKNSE

[3] = biological target: T3, Adenosine receptor A1 (Rattus norvegicus) (UniProt P25099); test: Displacement of [3H]DPCPX form adenosine A1 receptor in rat cortex membrane at 1 uM; assay type: cell membranes; method in brief: as §1
T3 sequence (whole entry): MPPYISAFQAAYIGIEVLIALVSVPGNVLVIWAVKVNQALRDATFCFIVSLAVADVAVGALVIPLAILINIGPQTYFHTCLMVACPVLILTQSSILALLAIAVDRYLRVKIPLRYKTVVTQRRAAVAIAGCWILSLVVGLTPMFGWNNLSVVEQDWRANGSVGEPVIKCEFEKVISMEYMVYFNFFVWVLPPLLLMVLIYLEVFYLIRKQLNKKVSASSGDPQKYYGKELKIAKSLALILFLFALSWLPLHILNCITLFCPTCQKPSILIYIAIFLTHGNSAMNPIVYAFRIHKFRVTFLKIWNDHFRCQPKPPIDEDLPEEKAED

## C=CCn1c(=O)c2[nH]c(Cc3c(F)cccc3F)nc2n(Cc2ccco2)c1=O
[1]
  Activity: 24%
Adenosine receptor A2a
  Activity: 11%
[2]
  Activity: 1%
[3]
  Activity: 3%

## CCS(=O)(=O)CCn1c(=O)c2[nH]c(Cc3ccccc3)nc2n(Cc2ccco2)c1=O
[1]
  Activity: 20%
Adenosine receptor A2a
  Activity: 1%
[2]
  Activity: 1%
[3]
  Activity: 2%
